ChEMBL document CHEMBL1134566, “Human thioredoxin reductase is efficiently inhibited by (2,2':6',2' '-terpyridine)platinum(II) complexes. Possible implications for a novel antitumor strategy” (J Med Chem, 2001)
pIC50, pKi: −log10 of the molar value.

How the values were obtained:
[1] = target: T1, Thioredoxin reductase (Homo sapiens, UniProt Q16881+Q9NNW7+Q86VQ6); test: Inhibitory concentration at 50% inhibition; assay type: protein assay
Outline: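 Tight-binding hTrxR inhibition. Human placental TrxR (~2 nM) in 100 mM potassium phosphate, 2 mM EDTA, pH 7.4, reduced with 200 μM NADPH, then preincubated with varying inhibitor for 5 min at 25 °C (footnote says 2 min). Activity started with 3 mM DTNB and read as A412 increase. IC50 taken from dose-response curves.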

[2] = target: T1, Thioredoxin reductase; test: Inhibitory concentration used to inhibit the enzyme competitively with the substrate; assay type: protein assay
Outline: (§1)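 Reversible competitive component. About 2 nM placental hTrxR with DTNB 50 μM–1 mM and a single inhibitor concentration (10 nM–1 μM) in phosphate/EDTA buffer, pH 7.4. Started with 200 μM NADPH at 25 °C, TNB formation read at 412 nm. Km' compared with Km without inhibitor; Ki = Km[I]/(Km' − Km).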

[3] = target: T1, Thioredoxin reductase; test: Michaelis-Menten constant (Km') for DTNB (5,5'-dithiobis(2-nitrobenzoate) in the presence of the compound; assay type: protein assay; outline: as §1
[4] = target: T1, Thioredoxin reductase; test: Inhibitory concentration for Km'; assay type: protein assay; outline: as §1
[5] = target: Glutathione reductase, mitochondrial (Homo sapiens) (UniProt P00390); test: Percent inhibition of the glutathione reductase after 2 min incubation at 10 uM inhibitory concentration
Outline: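 Human glutathione reductase in 47 mM potassium phosphate, 1 mM EDTA, 200 mM KCl, pH 6.9, 100 μM NADPH. Enzyme preincubated 2 min with 10 μM compound in the assay mixture, then started with 1 mM GSSG at 25 °C. NADPH consumption followed as A340 decrease; percent inhibition versus uninhibited enzyme.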

[6] = target: T1, Thioredoxin reductase; test: Percent TrxR activity after exposure to 1 uM for 270 mins; assay type: functional
Outline: (§2)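 NCH37 glioblastoma cells in RPMI 1640 with 10% FCS at 37 °C, 5% CO2, given compound once or as doses at 0, 24 and 48 h. Sampled at 30, 90, 270 min or 67 h. Intact cells washed in PBS and sonicated; cleared lysate assayed. TrxR used 100 μM E. coli thioredoxin, with NADPH oxidase background subtracted. GR used the GSSG/NADPH A340 assay. mU/10^6 cells given as % of untreated controls, mean of three experiments.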

[7] = target: T1, Thioredoxin reductase; test: Percent TrxR activity after exposure to 5 uM for 30 mins; assay type: functional; outline: as §2
[8] = target: T1, Thioredoxin reductase; test: Percent TrxR activity after exposure to 3x5 uM concentration at regular intervals of 0,24,48 hours for the period of 67 hours; assay type: functional; outline: as §2
[9] = target: T1, Thioredoxin reductase; test: Percent TrxR activity after exposure to 1 uM for 90 mins; assay type: functional; outline: as §2
[10] = target: Glutathione reductase, mitochondrial (Homo sapiens) (UniProt P00390); test: Percent GR activity after exposure to 3x5 uM concentration at regular intervals of 0,24,48 hours for the period of 67 hours; outline: as §2
[11] = target: Glutathione reductase, mitochondrial (Homo sapiens) (UniProt P00390); test: Percent GR activity after exposure to 3x1 uM concentration at regular intervals of 0,24,48 hours for the period of 67 hours; outline: as §2
[12] = target: T1, Thioredoxin reductase; test: Percent TrxR activity after exposure to 1 uM for 67h; assay type: functional; outline: as §2
[13] = target: T1, Thioredoxin reductase; test: Percent TrxR activity after exposure to 3x1 uM concentration at regular intervals of 0,24,48 hours for the period of 67 hours; assay type: functional; outline: as §2
[14] = target: T1, Thioredoxin reductase; test: Percent TrxR activity after exposure to 10 uM for 67 hrs; assay type: functional; outline: as §2
[15] = target: T1, Thioredoxin reductase; test: Percent TrxR activity after exposure to 5 uM for 67 hr; assay type: functional; outline: as §2
[16] = target: Glutathione reductase, mitochondrial (Homo sapiens) (UniProt P00390); test: Percent GR activity after exposure to 3x10 uM concentration at regular intervals of 0,24,48 hours for the period of 67 hours; outline: as §2
[17] = target: Glutathione reductase, mitochondrial (Homo sapiens) (UniProt P00390); test: Percent GR activity after exposure to 1 uM for 90 min; outline: as §2
[18] = target: T1, Thioredoxin reductase; test: Percent TrxR activity after exposure to 1 uM for 30 mins; assay type: functional; outline: as §2
[19] = target: Glutathione reductase, mitochondrial (Homo sapiens) (UniProt P00390); test: Percent GR activity after exposure to 10 uM for 67 hr; outline: as §2
[20] = target: T1, Thioredoxin reductase; test: Percent TrxR activity after exposure to 3x10 uM concentration at regular intervals of 0,24,48 hours for the period of 67 hours; assay type: functional; outline: as §2
[21] = target: Glutathione reductase, mitochondrial (Homo sapiens) (UniProt P00390); test: Percent GR activity after exposure to 1 uM for 30 min; outline: as §2
[22] = target: Glutathione reductase, mitochondrial (Homo sapiens) (UniProt P00390); test: Percent GR activity after exposure to 5 uM for 67 hr; outline: as §2
[23] = target: Glutathione reductase, mitochondrial (Homo sapiens) (UniProt P00390); test: Percent GR activity after exposure to 1 uM for 67 hr; outline: as §2
[24] = target: Glutathione reductase, mitochondrial (Homo sapiens) (UniProt P00390); test: Percent GR activity after exposure to 1 uM for 270 min; outline: as §2
[25] = system: NCH89; test: 50% Growth inhibition on NCH89 glioma cell lines; assay type: functional, cell-based
Outline: (§3)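 BrdU incorporation proliferation assay. 7×10^3 cells/well in RPMI 1640 with 10% FCS, 8 replicas. Compound added 24 h after seeding at 1, 5, 10 or 20 μM, either once or three times at 24 h intervals; 67 h total incubation. BrdU (100 μM final) added 48 h after first addition. Absorbance expressed relative to untreated controls (100%). IC50 ± SD from ≥2 independent experiments.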

[26] = system: HNO199 cell line; test: 50% Growth inhibition on HNO199 head and neck squamous carcinoma cell lines; assay type: functional, cell-based; outline: as §3
[27] = system: HNO 97 cell line; test: 50% Growth inhibition on HNO97 head and neck squamous carcinoma cell lines; assay type: functional, cell-based; outline: as §3
[28] = system: NCH82; test: 50% Growth inhibition on NCH82 glioma cell lines
[29] = system: NCH37; test: 50% Growth inhibition on NCH37 glioma cell lines

Sequence of Glutathione reductase, mitochondrial (Homo sapiens) (P00390 whole entry): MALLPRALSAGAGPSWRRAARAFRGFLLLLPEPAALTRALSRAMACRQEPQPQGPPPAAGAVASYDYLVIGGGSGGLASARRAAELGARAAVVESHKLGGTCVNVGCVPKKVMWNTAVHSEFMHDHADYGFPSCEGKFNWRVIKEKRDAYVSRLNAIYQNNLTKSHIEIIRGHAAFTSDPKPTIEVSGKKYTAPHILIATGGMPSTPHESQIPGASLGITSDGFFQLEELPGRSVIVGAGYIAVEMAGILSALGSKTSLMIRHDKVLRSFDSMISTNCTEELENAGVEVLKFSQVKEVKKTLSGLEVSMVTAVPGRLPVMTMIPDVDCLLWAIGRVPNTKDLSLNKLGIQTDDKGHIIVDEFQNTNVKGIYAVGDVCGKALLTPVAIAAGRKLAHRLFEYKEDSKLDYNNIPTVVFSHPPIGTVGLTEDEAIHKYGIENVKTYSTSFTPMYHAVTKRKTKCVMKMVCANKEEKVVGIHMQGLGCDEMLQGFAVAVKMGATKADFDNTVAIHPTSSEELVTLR
T1 sequence (Q86VQ6 whole entry, looked up, chain 1 of 3): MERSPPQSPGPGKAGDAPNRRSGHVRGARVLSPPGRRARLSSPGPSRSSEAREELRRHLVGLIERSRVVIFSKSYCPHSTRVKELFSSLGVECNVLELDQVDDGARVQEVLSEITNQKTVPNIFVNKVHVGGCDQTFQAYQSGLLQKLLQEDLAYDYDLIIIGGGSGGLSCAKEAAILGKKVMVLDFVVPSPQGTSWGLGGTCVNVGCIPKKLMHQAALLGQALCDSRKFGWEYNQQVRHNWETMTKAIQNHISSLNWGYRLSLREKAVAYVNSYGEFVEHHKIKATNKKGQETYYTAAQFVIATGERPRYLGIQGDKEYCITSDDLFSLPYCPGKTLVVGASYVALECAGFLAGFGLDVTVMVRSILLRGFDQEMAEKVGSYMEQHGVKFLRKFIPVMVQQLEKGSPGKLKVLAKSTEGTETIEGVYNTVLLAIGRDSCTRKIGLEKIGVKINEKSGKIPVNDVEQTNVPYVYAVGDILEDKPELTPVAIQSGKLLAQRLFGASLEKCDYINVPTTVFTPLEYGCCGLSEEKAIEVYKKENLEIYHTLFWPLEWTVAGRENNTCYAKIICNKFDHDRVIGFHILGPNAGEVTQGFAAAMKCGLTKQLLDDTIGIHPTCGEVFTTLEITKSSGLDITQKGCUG
T1 sequence (Q9NNW7 whole entry, looked up, chain 2 of 3): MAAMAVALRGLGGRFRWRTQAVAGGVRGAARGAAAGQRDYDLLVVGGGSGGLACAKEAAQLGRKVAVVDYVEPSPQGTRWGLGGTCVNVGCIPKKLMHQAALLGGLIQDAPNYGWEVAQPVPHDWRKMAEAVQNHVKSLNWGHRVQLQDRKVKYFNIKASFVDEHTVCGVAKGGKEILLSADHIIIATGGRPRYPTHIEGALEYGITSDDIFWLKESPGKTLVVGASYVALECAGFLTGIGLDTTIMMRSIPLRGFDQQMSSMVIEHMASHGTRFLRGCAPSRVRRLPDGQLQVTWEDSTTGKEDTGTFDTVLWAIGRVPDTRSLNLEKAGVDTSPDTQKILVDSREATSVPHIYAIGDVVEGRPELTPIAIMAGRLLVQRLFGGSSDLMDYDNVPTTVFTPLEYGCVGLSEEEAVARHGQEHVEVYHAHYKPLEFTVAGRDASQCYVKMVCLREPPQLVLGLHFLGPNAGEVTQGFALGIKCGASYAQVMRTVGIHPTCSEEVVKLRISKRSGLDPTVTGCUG
T1 sequence (Q16881 whole entry, looked up, chain 3 of 3): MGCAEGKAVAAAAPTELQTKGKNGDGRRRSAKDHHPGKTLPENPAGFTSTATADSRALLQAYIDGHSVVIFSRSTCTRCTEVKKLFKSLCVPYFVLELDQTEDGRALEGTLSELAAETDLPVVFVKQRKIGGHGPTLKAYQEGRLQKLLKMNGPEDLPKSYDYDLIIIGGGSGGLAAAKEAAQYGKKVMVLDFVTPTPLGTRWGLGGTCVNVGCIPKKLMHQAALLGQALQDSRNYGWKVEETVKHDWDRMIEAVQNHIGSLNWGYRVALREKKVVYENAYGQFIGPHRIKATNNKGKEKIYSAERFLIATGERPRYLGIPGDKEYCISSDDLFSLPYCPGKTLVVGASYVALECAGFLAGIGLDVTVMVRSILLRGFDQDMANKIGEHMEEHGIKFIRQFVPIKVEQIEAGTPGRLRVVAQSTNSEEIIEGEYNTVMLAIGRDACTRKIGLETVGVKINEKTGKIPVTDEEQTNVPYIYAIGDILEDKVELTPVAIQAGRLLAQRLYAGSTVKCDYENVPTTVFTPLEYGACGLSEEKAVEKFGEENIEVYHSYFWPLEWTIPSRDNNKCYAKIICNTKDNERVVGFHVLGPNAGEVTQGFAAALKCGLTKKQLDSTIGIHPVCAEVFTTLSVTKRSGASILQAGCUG

Substance | pIC50 [1] | pKi [2] | Km' [3] | [I] for Km' [4] | inhibition [5] | further results
4-Mercaptoethanol-(2,2':6',4'-chloro,2''-terpyridine)platinum (II) Nitrate [listing 1 of 2 here] | 7.52 | 7.66 |  |  |  | 
2-Mercaptoimidazole Bis[(4'-chloro-2,2':6',2''-terpyridine)platinum (II)] Trinitrate [listing 1 of 2 here] |  |  | 1010 µM | 0.1 µM | 20% | 
4-Mercaptoethanol-(2,2':6',2''-terpyridine)platinum (II) Nitrate [listing 1 of 2 here] | 7.46 | 6.46 |  |  |  | 
4-Mercaptoethanol-(2,2':6',2''-terpyridine)platinum (II) Nitrate [listing 2 of 2 here] |  |  | 399 µM | 1 µM | 7% | 
2-Mercaptopyridine (4'-chloro-2,2':6',2''-terpyridine)platinum (II) Nitrate [listing 1 of 2 here] | 8.22 | 8.15 |  |  |  | 
2-Mercaptopyridine (4'-chloro-2,2':6',2''-terpyridine)platinum (II) Nitrate [listing 2 of 2 here] |  |  | 247 µM | 0.01 µM | 47% | 
4-Mercaptopyridine (4'-chloro-2,2':6',2''-terpyridine)platinum (II) Nitrate [listing 1 of 2 here] |  |  | 1060 µM | 0.05 µM | 90% | Activity [6]: 90%; Activity [7]: 30%; Activity [8]: 60%; Activity [9]: 50%; Activity [10]: 220%; Activity [11]: 180%; Activity [12]: 160%; Activity [13]: 110%; Activity [14]: 80%; Activity [15]: 130%; Activity [16]: 180%; Activity [17]: 90%; Activity [18]: 50%; Activity [19]: 260%; Activity [20]: 5%; Activity [21]: 90%; Activity [22]: 200%; Activity [23]: 220%; Activity [24]: 110%
4-Mercaptopyridine (4'-chloro-2,2':6',2''-terpyridine)platinum (II) Nitrate [listing 2 of 2 here] | 8.40 | 8.30 |  |  |  | pIC50 [25]: 5.60; pIC50 [26]: 5.04; pIC50 [27]: 5.26; pIC50 [28]: 5.13; pIC50 [29]: 4.98
2-Mercaptopyrimidine (4'-chloro-2,2':6',2''-terpyridine)platinum (II) Nitrate [listing 1 of 2 here] | 8.15 | 7.77 |  |  |  | 
2-Mercaptopyrimidine (4'-chloro-2,2':6',2''-terpyridine)platinum (II) Nitrate [listing 2 of 2 here] |  |  | 715 µM | 0.1 µM | 66% | 
4-Mercaptoethanol-(2,2':6',4'-chloro,2''-terpyridine)platinum (II) Nitrate [listing 2 of 2 here] |  |  | 4740 µM | 1 µM | 55% | 
2-Mercaptoimidazole Bis[(4'-chloro-2,2':6',2''-terpyridine)platinum (II)] Trinitrate [listing 2 of 2 here] | 8.52 | 7.96 |  |  |  | 
